Common to all, as to type: functional, cell-based
The nature of assay [1]: Cytotoxicity against human KU7 cells. The method in brief:
(§1)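 Cells seeded at 3×10^4 per well in DMEM:Ham's F-12 with 2.5% charcoal-stripped FBS and allowed 24 h to attach. Then exposed to DMSO vehicle or compound, with medium and compound renewed every 48 h. Cell number counted at set times on a Coulter particle counter. Triplicate runs; IC50 obtained by linear regression.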

For assay [2], the system named is PANC-1. Description: Cytotoxicity against human Panc1 cells. In outline: as §1
The nature of assay [3]: Cytotoxicity against human Panc28 cells. The method in brief: as §1
A short description of assay [4]: Cytotoxicity against human 253JBV cells. In outline: as §1

Data on 12 compounds can be found in ChEMBL document CHEMBL1144731, “Structure-dependent inhibition of bladder and pancreatic cancer cell growth by 2-substituted glycyrrhetinic and ursolic acid derivatives” (Bioorg Med Chem Lett, 2008).

Molecules are shown by their SMILES.

As usually defined, the IC50 is the concentration that inhibits the measured activity by half. Read a high IC50 as lower potency. Take `COC(=O)[C@]12CC[C@@H](C)[C@H](C)[C@H]1C1=CC[C@@H]3[C@@]4(C)C=C(C#N)C(=O)C(C)(C)[C@@H]4CC[C@@]3(C)[C@]1(C)CC2`: the IC50 in assay [1] is 0.3 µM; in assay [2], 0.53 µM; in assay [3], 0.97 µM; in assay [4], 0.17 µM.

For the compound `COC(=O)[C@]12CC[C@@H](C)[C@H](C)[C@H]1C1=CC[C@@H]3[C@@]4(C)CC[C@H](O)C(C)(C)[C@@H]4CC[C@@]3(C)[C@]1(C)CC2` [METHYL URSOLATE], the half-inhibitory concentration (IC50) in assay [1] came to 8.95 µM; in assay [2], 11.8 µM; in assay [3] it was 10.6 µM; in assay [4], 6.13 µM.

Take `COC(=O)[C@]12CC[C@@H](C)[C@H](C)[C@H]1C1=CC[C@@H]3[C@@]4(C)C=C(I)C(=O)C(C)(C)[C@@H]4CC[C@@]3(C)[C@]1(C)CC2`: the IC50 in assay [1] was 6.02 µM; in assay [2] it was 6.91 µM; in assay [3], 13.5 µM; in assay [4], 4.9 µM.

As to `COC(=O)[C@@]1(C)CC[C@]2(C)CC[C@]3(C)C(=CC(=O)[C@@H]4[C@@]5(C)C=C(C(F)(F)F)C(=O)C(C)(C)[C@@H]5CC[C@]43C)[C@@H]2C1`, the IC50 is 0.38 µM in assay [1], 0.82 µM in assay [2], 1.14 µM in assay [3] and 0.67 µM in assay [4].

With `CC1(C)C(=O)C(C#N)=C[C@]2(C)[C@H]3C(=O)C=C4[C@@H]5C[C@@](C)(C(=O)O)CC[C@]5(C)CC[C@@]4(C)[C@]3(C)CC[C@@H]12`, the half-inhibitory concentration (IC50) came out at 5.88 µM in assay [1], 3.81 µM in assay [2], 7.32 µM in assay [3] and 6.1 µM in assay [4].

Consider `COC(=O)[C@@]1(C)CC[C@]2(C)CC[C@]3(C)[C@H](C(=O)C=C4[C@@]5(C)C=C(I)C(=O)C(C)(C)[C@@H]5CC[C@]43C)[C@@H]2C1`, for which the IC50 in assay [1] was determined as 2.61 µM; in assay [2], 4.45 µM; in assay [3], 3.66 µM; in assay [4], 3.62 µM.

On to `COC(=O)[C@@]1(C)CC[C@]2(C)CC[C@]3(C)C(=CC(=O)[C@@H]4[C@@]5(C)C=C(C#N)C(=O)C(C)(C)[C@@H]5CC[C@]43C)[C@@H]2C1`, for which the 50% inhibitory concentration (IC50) in assay [1] was found to be 1.59 µM; in assay [2], 1.22 µM; in assay [3], 1.8 µM; in assay [4], 0.25 µM.

On to `COC(=O)[C@]12CC[C@@H](C)[C@H](C)[C@H]1C1=CC[C@@H]3[C@@]4(C)C=C(C(F)(F)F)C(=O)C(C)(C)[C@@H]4CC[C@@]3(C)[C@]1(C)CC2`, for which the IC50 was 0.47 µM in assay [1], 0.65 µM in assay [2], 1.13 µM in assay [3] and 0.17 µM in assay [4].

As for `COC(=O)[C@@]1(C)CC[C@]2(C)CC[C@]3(C)C(=CC(=O)[C@@H]4[C@@]5(C)C=C(I)C(=O)C(C)(C)[C@@H]5CC[C@]43C)[C@@H]2C1`, the IC50 worked out at 3.04 µM in assay [1], 4.08 µM in assay [2], 12.8 µM in assay [3] and 2.67 µM in assay [4].

Turning to `COC(=O)[C@@]1(C)CC[C@]2(C)CC[C@]3(C)C(=CC(=O)[C@@H]4[C@@]5(C)C=C(S(C)(=O)=O)C(=O)C(C)(C)[C@@H]5CC[C@]43C)[C@@H]2C1`, the 50% inhibitory concentration (IC50) amounted to 3.34 µM in assay [1], 7.69 µM in assay [2], 9.75 µM in assay [3] and 12 µM in assay [4].

As to `COC(=O)[C@@]1(C)CC[C@]2(C)CC[C@]3(C)[C@H](C(=O)C=C4[C@@]5(C)C=C(C(F)(F)F)C(=O)C(C)(C)[C@@H]5CC[C@]43C)[C@@H]2C1`, the IC50 amounted to 1.37 µM in assay [1], 0.68 µM in assay [2], 1.13 µM in assay [3] and 0.36 µM in assay [4].

For `COC(=O)[C@@]1(C)CC[C@]2(C)CC[C@]3(C)C(=CC(=O)[C@@H]4[C@@]5(C)C=C(P(=O)(OC)OC)C(=O)C(C)(C)[C@@H]5CC[C@]43C)[C@@H]2C1`, the IC50 in assay [1] was 3.73 µM; in assay [2], 6.11 µM; in assay [3], 8.14 µM; in assay [4], 7.9 µM.
